From ChEMBL document CHEMBL1153370, “New pyridazine derivatives: synthesis, chemistry and biological activity” (2009)

Tests used:
Type in all cases: functional
Staphylococcus aureus [1] = assay: Antibacterial activity Staphylococcus aureus ATCC 25923 after 24 hrs at 30 degC by agar diffusion technique
Outline: (§1)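 Agar diffusion method. Bacteria were maintained on Mueller Hinton agar, and the agar medium was inoculated with each test organism. Plates were incubated 24 h at 30 °C, then the diameter of the inhibition zone was measured in mm and reported as the mean diameter.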

Micrococcus luteus [2] = assay: Antibacterial activity Sarcina lutea ATCC 9341 after 24 hrs at 30 degC by agar diffusion technique; outline: as §1
Bacillus subtilis [3] = assay: Antibacterial activity Bacillus subtilis after 24 hrs at 30 degC by agar diffusion technique; outline: as §1
Pseudomonas aeruginosa [4] = assay: Antibacterial activity Pseudomonas aeruginosa after 24 hrs at 30 degC by agar diffusion technique; outline: as §1
Escherichia coli [5] = assay: Antibacterial activity Escherichia coli ATCC 25922 after 24 hrs at 30 degC by agar diffusion technique; outline: as §1
Candida albicans = assay: Antifungal activity Candida albicans ATCC 10231 after 48 hrs at 28 degC by agar diffusion technique
Outline: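 Fungi were maintained on Mueller Hinton agar and tested by diffusion on agar seeded with the organism. After 48 h incubation at 28 °C, the inhibition zone diameter (mm, mean) was measured.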

Staphylococcus aureus [6] = assay: Antibacterial activity Staphylococcus aureus ATCC 25923 at 30 ug/disk after 24 hrs at 30 degC by agar diffusion technique; conditions: ATCC 25923, 24 h, read-out: Diameter of inhibition zone; outline: as §1
Micrococcus luteus [7] = assay: Antibacterial activity Sarcina lutea ATCC 9341 at 30 ug/disk after 24 hrs at 30 degC by agar diffusion technique; conditions: ATCC 9341, 24 h, read-out: Diameter of inhibition zone; outline: as §1
Bacillus subtilis [8] = assay: Antibacterial activity Bacillus subtilis at 30 ug/disk after 24 hrs at 30 degC by agar diffusion technique; conditions: read-out: Diameter of inhibition zone; outline: as §1
Pseudomonas aeruginosa [9] = assay: Antibacterial activity Pseudomonas aeruginosa at 30 ug/disk after 24 hrs at 30 degC by agar diffusion technique; conditions: read-out: Diameter of inhibition zone; outline: as §1
Escherichia coli [10] = assay: Antibacterial activity Escherichia coli ATCC 25922 at 30 ug/disk after 24 hrs at 30 degC by agar diffusion technique; conditions: ATCC 25922, 24 h, read-out: Diameter of inhibition zone
Outline: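 Agar diffusion method; organisms kept on Mueller Hinton agar, and agar media were inoculated with the test culture. Bacterial plates incubated 24 h at 30 °C, then diameter of the inhibition zone measured in mm (mean diameter).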

Structure (SMILES)	Diameter of inhibition zone (Staphylococcus aureus [1])	Diameter of inhibition zone (Micrococcus luteus [2])	Diameter of inhibition zone (Bacillus subtilis [3])	Diameter of inhibition zone (Pseudomonas aeruginosa [4])	Diameter of inhibition zone (Escherichia coli [5])	Diameter of inhibition zone (Candida albicans)	zone of inhibition at 30 µg/disc (Staphylococcus aureus [6])	zone of inhibition at 30 µg/disc (Micrococcus luteus [7])	zone of inhibition at 30 µg/disc (Bacillus subtilis [8])	zone of inhibition at 30 µg/disc (Pseudomonas aeruginosa [9])	zone of inhibition at 30 µg/disc (Escherichia coli [10])
O=C(c1ccc(Cl)cc1)[C@H]1[C@@H]2C(=O)N(c3ccccc3)C(=O)[C@@H]2[C@@H]2C=CC=NN21	28 mm	54 mm	28 mm	18 mm	28 mm	34 mm					
Cc1ccc(C(=O)[C@H]2[C@@H]3C(=O)N(c4ccccc4)C(=O)[C@@H]3[C@@H]3C=CC=NN32)cc1	31 mm	73 mm	37 mm	18 mm	24 mm	29 mm					
CCOC(=O)c1cc(C(=O)c2ccc(F)cc2)n2ncccc12	27 mm	48 mm	22 mm	20 mm	23 mm	22 mm					
O=C(C[n+]1ccccn1)c1ccc(F)cc1.[Br-]	38 mm	61 mm	31 mm	20 mm	31 mm	19 mm					
N#C[C@H]1C[C@@H](C(=O)c2ccc(Cl)cc2)N2N=CC=C[C@@H]12	30 mm	57 mm	29 mm	14 mm	28 mm	35 mm					
COC(=O)[C@H]1[C@H](C(=O)OC)[C@H](C(=O)c2ccc(F)cc2)N2N=CC=C[C@@H]12	29 mm	51 mm	35 mm	17 mm	35 mm	27 mm					
CCOC(=O)c1cc(C(=O)c2ccc(C)cc2)n2ncccc12	40 mm	56 mm	37 mm	18 mm	25 mm	28 mm					
COC(=O)[C@@H]1[C@H](C(=O)OC)[C@H](C(=O)c2ccc(C)cc2)N2N=CC=C[C@@H]12	41 mm	62 mm	39 mm	19 mm	37 mm	30 mm					
O=C(c1ccc(F)cc1)[C@H]1[C@@H]2C(=O)N(c3ccccc3)C(=O)[C@@H]2[C@@H]2C=CC=NN21	27 mm	63 mm	28 mm	16 mm	25 mm	25 mm					
Cc1ccc(C(=O)C[n+]2ccccn2)cc1.[Br-]	47 mm	81 mm	40 mm	20 mm	25 mm	27 mm					
O=C(N[C@H](CO)[C@H](O)c1ccc([N+](=O)[O-])cc1)C(Cl)Cl [CHLORAMPHENICOL]							30 mm	40 mm	26 mm	19 mm	25 mm
